Source: ChEMBL document CHEMBL4814031, “In pursuit of a selective hepatocellular carcinoma therapeutic agent: Novel thalidomide derivatives with antiproliferative, antimigratory and STAT3 inhibitory properties” (Eur J Med Chem, 2021)
Activity calls are given as the source filed them. The calls are words filed in the database; no cut-off is given here.

Legend:
BMOL-T [1] = experiment: (§1) Antiproliferative activity against mouse BMOL-T cells assessed as minimum concentration required for cell growth inhibition measured every 4 hrs for 3 days by IncuCyte zoom live cell analysis; assay type: functional; settings: time 3.0 day
Summary of the method: (§2)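 Dose series for BMOL-T proliferation: cells plated at 1000/well, compound added from 2× solutions (final 0.1% DMSO), imaged every 4 h for 3 days. Doubling time from the log-phase linear part of a log confluence vs time curve, expressed as % change over vehicle. n = 3, SEM.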

[2] = as §1; assay type: functional; settings: time 3 day; summary of the method: as §2
[3] = Inhibition of Akt phosphorylation in mouse BMOL-NT cells assessed as change in nuclear phosphorylated Akt level at 10 uM incubated for 6 hrs by immunofluorescent assay relative to control; assay type: subcellular, Nucleus; parameters: scale not given: the % may be the effect or the level left
Summary of the method: (§3)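 BMOL cells in supplemented Williams' E medium were treated 6 h with compound or 0.1% DMSO vehicle. Fixed in 4% PFA, permeabilised with 0.1% Triton X-100, blocked, then incubated 18 h with anti-phospho-p65, -Akt or -STAT3, then secondary antibody 1 h and Hoechst. High-content imaging of per-cell intensity and nuclear:whole-cell ratio. Mean of two experiments, SD.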

[4] = target: Signal transducer and activator of transcription 3 (Mus musculus) (UniProt P42227); experiment: Inhibition of STAT3 phosphorylation in mouse BMOL-T cells assessed as change in phosphorylated STAT3 level at 10 uM incubated for 6 hrs by immunofluorescence assay relative to control; assay type: cell-based; parameters: scale not given: the % may be the effect or the level left; summary of the method: as §3
Chain of Signal transducer and activator of transcription 3 (Mus musculus) (P42227 whole entry): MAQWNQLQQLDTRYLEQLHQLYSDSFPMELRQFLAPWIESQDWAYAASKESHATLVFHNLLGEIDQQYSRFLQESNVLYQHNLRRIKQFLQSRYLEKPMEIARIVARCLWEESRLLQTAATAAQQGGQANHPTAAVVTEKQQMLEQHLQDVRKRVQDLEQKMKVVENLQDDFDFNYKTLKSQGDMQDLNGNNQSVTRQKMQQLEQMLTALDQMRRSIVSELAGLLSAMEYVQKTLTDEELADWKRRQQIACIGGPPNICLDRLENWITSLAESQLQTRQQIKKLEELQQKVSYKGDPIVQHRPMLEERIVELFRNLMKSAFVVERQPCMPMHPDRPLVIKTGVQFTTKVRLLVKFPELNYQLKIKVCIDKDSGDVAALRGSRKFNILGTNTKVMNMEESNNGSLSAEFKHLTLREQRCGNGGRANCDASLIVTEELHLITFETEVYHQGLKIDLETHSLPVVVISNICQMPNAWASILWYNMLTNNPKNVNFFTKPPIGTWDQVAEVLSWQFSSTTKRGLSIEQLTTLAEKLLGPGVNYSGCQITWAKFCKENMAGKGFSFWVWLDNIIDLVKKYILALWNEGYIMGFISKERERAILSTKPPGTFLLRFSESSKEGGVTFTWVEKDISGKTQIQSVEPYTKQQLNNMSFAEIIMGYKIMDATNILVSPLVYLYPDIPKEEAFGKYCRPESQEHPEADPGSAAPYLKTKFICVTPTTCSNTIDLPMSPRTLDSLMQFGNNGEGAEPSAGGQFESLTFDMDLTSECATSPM

[5] = Antimigratory activity against mouse BMOL-T cells assessed as inhibition of cell migration at 10 uM incubated for 16 hrs by scratch wound healing assay relative to control; assay type: functional
Summary of the method: (§4)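 Wound healing in BMOL-T cells plated at 20,000/well in supplemented Williams' E medium and grown 24 h. Wounds made with a Woundmaker, then medium replaced with fresh medium holding compound or 0.1% DMSO vehicle. Live-cell imaging every 2 h over 24 h, read as average wound width (µm). n = 3, SEM.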

[6] = target: Signal transducer and activator of transcription 3 (Mus musculus) (UniProt P42227); experiment: Inhibition of STAT3 phosphorylation in mouse BMOL-T cells assessed as change in nuclear phosphorylated STAT3 level at 10 uM incubated for 6 hrs by immunofluorescence assay relative to control; assay type: subcellular; parameters: scale not given: the % may be the effect or the level left; settings: Nucleus; summary of the method: as §3
BMOL-T [7] = experiment: Effect on STAT3 expression in mouse BMOL-T cells at 10 uM by AlphaLISA assay; assay type: functional, cell-based
Summary of the method: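 AlphaLISA in BMOL-T cells treated at 10 µM with 0.1% DMSO vehicle as control. Read as normalised fluorescence for total STAT3, or as the ratio of total STAT3 to p-STAT3. n ≥ 3, SEM. Significance by ANOVA with Dunnett's test.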

[8] = Antiproliferative activity against mouse BMOL-NT cells assessed as cell growth inhibition at 14 to 26 uM measured every 4 hrs for 3 days by IncuCyte zoom live cell analysis; assay type: cell-based; settings: 72 h, dose 14-26 µM, time 3 day
BMOL-T [9] = experiment: Antimigratory activity against mouse BMOL-T cells assessed as inhibition of cell migration at 10 uM incubated for 24 hrs by scratch wound healing assay; assay type: functional, cell-based; summary of the method: as §4
[10] = Selectivity for antiproliferative activity against mouse BMOL-T cells over mouse BMOL-NT cells at 10 uM measured every 4 hrs for 3 days by IncuCyte zoom live cell analysis; settings: time 3 day
BMOL-T [11] = experiment: Inhibition of Akt phosphorylation in mouse BMOL-T cells assessed as change in nuclear phosphorylated Akt level at 10 uM incubated for 6 hrs by immunofluorescent assay relative to control; assay type: subcellular; parameters: scale not given: the % may be the effect or the level left; settings: Nucleus; summary of the method: as §3
[12] = Selectivity for antiproliferative activity against mouse BMOL-T cells over mouse BMOL-NT cells at 26 uM measured every 4 hrs for 3 days by IncuCyte zoom live cell analysis; settings: time 3 day
[13] = target: T1, Signal transducer and activator of transcription 3 (Mus musculus, UniProt P42227); experiment: Inhibition of STAT3 phosphorylation in mouse BMOL-NT cells assessed as change in nuclear phosphorylated STAT3 level at 10 uM incubated for 6 hrs by immunofluorescence assay relative to control; assay type: subcellular, Nucleus; parameters: scale not given: the % may be the effect or the level left; summary of the method: as §3
T1 sequence (P42227 whole entry): as above

BMOL-T [14] = experiment: Inhibition of Akt phosphorylation in mouse BMOL-T cells assessed as change in phosphorylated Akt level at 10 uM incubated for 6 hrs by immunofluorescent assay relative to control; assay type: cell-based; parameters: scale not given: the % may be the effect or the level left; summary of the method: as §3
Transcription factor p65 [15] = target: T2, Transcription factor p65 (Mus musculus, UniProt Q04207); experiment: Inhibition of NFkB p65 nuclear translocation in mouse BMOL-NT cells assessed as change in nuclear p65 level at 10 uM incubated for 6 hrs by immunofluorescent assay relative to control; assay type: subcellular, Nucleus; parameters: scale not given: the % may be the effect or the level left; summary of the method: as §3
T2 sequence (Q04207 whole entry): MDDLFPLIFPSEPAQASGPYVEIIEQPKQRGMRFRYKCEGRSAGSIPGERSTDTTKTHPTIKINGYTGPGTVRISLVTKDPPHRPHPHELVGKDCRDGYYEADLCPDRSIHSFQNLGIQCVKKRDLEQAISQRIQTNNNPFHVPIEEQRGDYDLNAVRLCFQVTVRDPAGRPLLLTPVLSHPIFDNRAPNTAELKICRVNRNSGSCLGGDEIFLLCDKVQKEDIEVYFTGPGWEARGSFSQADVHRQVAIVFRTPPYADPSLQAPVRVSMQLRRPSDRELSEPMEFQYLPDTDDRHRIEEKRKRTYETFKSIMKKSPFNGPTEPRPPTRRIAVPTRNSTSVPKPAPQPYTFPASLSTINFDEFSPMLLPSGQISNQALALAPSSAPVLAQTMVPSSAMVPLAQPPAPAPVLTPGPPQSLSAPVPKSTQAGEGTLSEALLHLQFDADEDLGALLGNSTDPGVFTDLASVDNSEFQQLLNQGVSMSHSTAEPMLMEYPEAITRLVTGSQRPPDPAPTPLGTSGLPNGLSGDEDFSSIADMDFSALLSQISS

[16] = target: Transcription factor p65 (Mus musculus) (UniProt Q04207); experiment: Inhibition of NFkB p65 nuclear translocation in mouse BMOL-T cells assessed as change in nuclear p65 level at 10 uM incubated for 6 hrs by immunofluorescent assay relative to control; assay type: subcellular; parameters: scale not given: the % may be the effect or the level left; settings: Nucleus; summary of the method: as §3
Chain of Transcription factor p65 (Mus musculus) (Q04207 whole entry): as above

[17] = target: Transcription factor p65 (Mus musculus) (UniProt Q04207); experiment: Inhibition of NFkB p65 phosphorylation in mouse BMOL-T cells assessed as change in phosphorylated p65 level at 10 uM incubated for 6 hrs by immunofluorescent assay relative to control; assay type: cell-based; parameters: scale not given: the % may be the effect or the level left; summary of the method: as §3
[18] = Antiproliferative activity against mouse BMOL-NT cells assessed as cell growth inhibition at >10 uM measured every 4 hrs for 3 days by IncuCyte zoom live cell analysis; assay type: cell-based; settings: 72 h, time 3 day
[19] = Inhibition of Akt phosphorylation in mouse BMOL-NT cells assessed as change in phosphorylated Akt level at 10 uM incubated for 6 hrs by immunofluorescent assay relative to control; assay type: cell-based; parameters: scale not given: the % may be the effect or the level left; summary of the method: as §3
Transcription factor p65 [20] = target: T2, Transcription factor p65; experiment: Inhibition of NFkB p65 phosphorylation in mouse BMOL-NT cells assessed as change in phosphorylated p65 level at 10 uM incubated for 6 hrs by immunofluorescent assay relative to control; assay type: cell-based; parameters: scale not given: the % may be the effect or the level left; summary of the method: as §3
[21] = target: T1, Signal transducer and activator of transcription 3; experiment: Inhibition of STAT3 phosphorylation in mouse BMOL-NT cells assessed as change in phosphorylated STAT3 level at 10 uM incubated for 6 hrs by immunofluorescence assay relative to control; assay type: cell-based; parameters: scale not given: the % may be the effect or the level left; summary of the method: as §3
[22] = Antiproliferative activity against mouse BMOL-T cells assessed as cell growth inhibition at 10 uM measured every 4 hrs for 3 days by IncuCyte zoom live cell analysis relative to control; assay type: functional; settings: 72 h, time 3 day

Activity [3]: -25%
Activity [4]: -22%
Activity [6]: -16%
Activity (BMOL-T [11]): -19%
Activity [13]: -8%
Activity (Transcription factor p65 [15]): 11%
Activity [16]: -23%
Activity [17]: -13%
Activity [19]: 0%
Activity (Transcription factor p65 [20]): 0%
Activity [21]: -5%
SMILES: CC(C)(C)c1ccc(Sc2cccc3c2C(=O)N(C2CCC(=O)NC2=O)C3=O)cc1 (configuration not stated)
Activity (BMOL-T [1]): Dose-Dependent Effect
MAC [2]: <6 µM
inhibition at 10 µM [5]: 80%
Activity (BMOL-T [7]): inactive
Activity [8]: Toxic
Activity (BMOL-T [9]): Active
Selectivity ratio [10]: 9
Selectivity ratio [12]: 9
Activity (BMOL-T [14]): -3%
Activity [18]: Toxic
inhibition at 10 µM [22]: 36%
